Experimental data reported in the RNAGym collection of RNA variant scans (doi:10.1002/anie.201605470).

B1: Osa-1-4 twister ribozyme (parent)
chain: CCGCCUAACACUGCCAAUGCCGGUCCCAAGCCCGGAUAAAAGUGGAGGGGGCGG

Variants of: B1
Test: self-cleavage, relative activity (ratio to wild type); higher = more cleavage; co-transcriptional
Procedure, shortened: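 A DNA template encoding a 54-nucleotide twister ribozyme from Oryza sativa was made so that each of the 48 positions downstream of the cleavage site carried 97 % wild-type base and 1 % of each other base. Transcription in vitro ran for 2 h at 37 °C, during which the ribozyme could cleave itself. Reverse transcription used a template-switching oligonucleotide, and the products were PCR-amplified and deep-sequenced. Each read was scored as cleaved or uncleaved by whether upstream sequence was present, and relative activity is the fraction cleaved normalised to wild type.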

Variant	self-cleavage
CCGCCUAACACUGCCAAUGCCGGUCUCAAGCACGGAUAAAAGUGGAGGGGGCGG	0.06
CCGCCUAACACUGCCAAUGCCGGUCUCAAGCUCGGAUAAAAGUGGAGGGGGCGG	0.09
CCGCCUAACACUGCCAAUGCCGGUCUCAAGCGCGGAUAAAAGUGGAGGGGGCGG	0.27
CCGCCUAACACUGCCAAUGCCGGUCUGAAGCCCGGAUAAAAGUGGAGGGGGCGG	0.06
CCGCCUAACACUGCCAAUGCCGGUCUUAAGCCCGGAUAAAAGUGGAGGGGGCGG	0.24
CCGCCUAACACUGCCAAUGCCGGUCUAAAGCCCGGAUAAAAGUGGAGGGGGCGG	0.07
CCGCCUAACACUGCCAAUACCGGUCUCAAGCCCGGAUAAAAGUGGAGGGGGCGG	0.14
CCGCCUAACACUGCCAAUUCCGGUCUCAAGCCCGGAUAAAAGUGGAGGGGGCGG	0.05
CCGCCUAACACUGCCAAUCCCGGUCUCAAGCCCGGAUAAAAGUGGAGGGGGCGG	0.04
CCGCCUAAUACUGCCAAUGCCGGUCUCAAGCCCGGAUAAAAGUGGAGGGGGCGG	0.55
CCGCCUAAGACUGCCAAUGCCGGUCUCAAGCCCGGAUAAAAGUGGAGGGGGCGG	0.24
CCGCCUAAAACUGCCAAUGCCGGUCUCAAGCCCGGAUAAAAGUGGAGGGGGCGG	0.26
CCGCCUAACACUGCCAAUGCCGGUCUCAAGCCCGGAUAAAAUUGGAGGGGGCGG	0.04
CCGCCUAACACUGCCAAUGCCGGUCUCAAGCCCGGAUAAAAAUGGAGGGGGCGG	0.13
CCGCCUAACACUGCCAAUGCCGGUCUCAAGCCCGGAUAAAACUGGAGGGGGCGG	0.1
CCGCCUAACACUGCCAAUGCCGGUCUCAAGCCCAGAUAAAAGUGGAGGGGGCGG	0.92
CCGCCUAACACUGCCAAUGCCGGUCUCAAGCCCCGAUAAAAGUGGAGGGGGCGG	0.56
CCGCCUAACACUGCCAAUGCCGGUCUCAAGCCCUGAUAAAAGUGGAGGGGGCGG	0.83
CCGCCUAACACUGCCAAUGCCGGUCUCAAGCCCGGAUAAAAGUGGAGGGGGCGG	0.98
CCGCCUAACACUGCCAAUGCCGGUCUCAAGGCCGGAUAAAAGUGGAGGGGGCGG	0.07
CCGCCUAACACUGCCAAUGCCGGUCUCAAGACCGGAUAAAAGUGGAGGGGGCGG	0.05
CCGCCUAACACUGCCAAUGCCGGUCUCAAGUCCGGAUAAAAGUGGAGGGGGCGG	0.16
CCGCCUAACACUGCCAAUGCCCGUCUCAAGCCCGGAUAAAAGUGGAGGGGGCGG	0.08
CCGCCUAACACUGCCAAUGCCAGUCUCAAGCCCGGAUAAAAGUGGAGGGGGCGG	0.91
CCGCCUAACACUGCCAAUGCCUGUCUCAAGCCCGGAUAAAAGUGGAGGGGGCGG	0.74

Variant	self-cleavage
CCGCCUAACACUGCCAAUGCCGGUCUCAAGCCCGGAUAAAAGUGGAGGGGGUGG	0.98
CCGCCUAACACUGCCAAUGCCGGUCUCAAGCCCGGAUAAAAGUGGAGGGGGAGG	0.71
CCGCCUAACACUGCCAAUGCCGGUCUCAAGCCCGGAUAAAAGUGGAGGGGGGGG	0.84
CCGCCUAACACUACCAAUGCCGGUCUCAAGCCCGGAUAAAAGUGGAGGGGGCGG	0.05
CCGCCUAACACUCCCAAUGCCGGUCUCAAGCCCGGAUAAAAGUGGAGGGGGCGG	0.02
CCGCCUAACACUUCCAAUGCCGGUCUCAAGCCCGGAUAAAAGUGGAGGGGGCGG	0.03
CCGCCUAACACUGCCAAUGCCGGUCUCAAGCCCGGAUAAAAGUAGAGGGGGCGG	0.4
CCGCCUAACACUGCCAAUGCCGGUCGCAAGCCCGGACAAAAGUGGAGGGGGCGG	0.1
CCGCCUAACACUGCCAAUGCCGGUCGCAAGCCCGGAGAAAAGUGGAGGGGGCGG	0.1
CCGCCUAACACUGCCAAUGCCGGUCGCAAGCCCGGAUAAAAGGGGAGGGGGCGG	0.07
CCGCCUAACACUGCCAAUGCCGGUCGCAAGCCCGGAUAAAAGAGGAGGGGGCGG	0.09
CCGCCUAACACUGCCAAUGCCGGUCGCAAGCCCGGAUAAAAGCGGAGGGGGCGG	0.07
CCGCCUAACACUGCCAAUGCCGGUCUCAAUCCCGGAUAAAAGUGGAGGGGGCGG	0.03
CCGCCUAACACUGCCAAUGCCGGUCUCAACCCCGGAUAAAAGUGGAGGGGGCGG	0.04
CCGCCUAACACUGCCAAUGCCGGUCUCAAACCCGGAUAAAAGUGGAGGGGGCGG	0.03
CCGCCUAACACUGCCAAUGCCGCUCUCAAGCCCGGAUAAAAGUGGAGGGGGCGG	0.04
CCGCCUAACACUGCCAAUGCCGUUCUCAAGCCCGGAUAAAAGUGGAGGGGGCGG	0.04
CCGCCUAACACUGCCAAUGCCGAUCUCAAGCCCGGAUAAAAGUGGAGGGGGCGG	0.15
CCGCCUAACACUGCCAAUGCCGGUCUCAAGCCCGUAUAAAAGUGGAGGGGGCGG	0.88
CCGCCUAACACUGCCAAUGCCGGUCUCAAGCCCGAAUAAAAGUGGAGGGGGCGG	0.9
CCGCCUAACACUGCCAAUGCCGGUCUCAAGCCCGCAUAAAAGUGGAGGGGGCGG	0.09
CCGCCUAACACUGCCAAUGCCGGUCUCAAGCCGGGAUAAAAGUGGAGGGGGCGG	0.07
CCGCCUAACACUGCCAAUGCCGGUCUCAAGCCUGGAUAAAAGUGGAGGGGGCGG	0.32
CCGCCUAACACUGCCAAUGCCGGUCUCAAGCCAGGAUAAAAGUGGAGGGGGCGG	0.09
